Values joined by “and” are separate entries in the source; they are usually repeats but may differ in a detail not shown here. Identical values can stand only once.
Experiments:
P388 [1] = assay: Percent increase in life span of treated (20 mg/kg, qd 1-9 days) mice as compared to the untreated leukemia controls; Expressed as therapeutic response; format: functional, Mus musculus
Procedure, shortened: (§1)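 Female CDF1 mice given 1×10^6 P388 leukemia cells intraperitoneally. Drug in reagent-grade Me₂SO, dosed by average body weight in 0.1 mL. Life-span increase is from median day of death versus untreated leukemic controls. Tumor cell kill and log change (net change in viable tumor stem cells, end versus start of treatment) use a historical doubling time of 0.44 day.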

P388 [2] = assay: Percent of deaths after administration (15 mg/kg, day 1 only) in normal mice; format: functional, Mus musculus
Procedure, shortened: (§2)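 Non-tumored mice treated concurrently as drug toxicity controls. Drug in reagent-grade Me₂SO, dosed by average body weight in 0.1 mL. Deaths scored.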

P388 [3] = assay: Approximate number of tumor cells alive after administration (5 mg/kg, day 1 only) in normal mice; Expressed as therapeutic response; format: functional, Mus musculus; procedure, shortened: as §1
[4] = Approximate number of tumor cells alive after administration (10 mg/kg, qd 1-9 days) in normal mice; Expressed as therapeutic response; format: ADME, organism-based; settings: mouse, in vivo; procedure, shortened: as §1
[5] = Approximate number of tumor cells alive after administration (5 mg/kg, qd 1-9 days) in normal mice; Expressed as therapeutic response; format: ADME, organism-based; settings: mouse, in vivo; procedure, shortened: as §1
P388 [6] = assay: (§3) Approximate number of tumor cells alive after administration (10 mg/kg, day 1 only) in normal mice; Expressed as therapeutic response; format: functional, Mus musculus; procedure, shortened: as §1
P388 [7] = assay: Percent of deaths after administration (5 mg/kg, day 1 only) in leukemic mice; format: functional, Mus musculus; procedure, shortened: as §1
P388 [8] = assay: Approximate log change after administration (5 mg/kg, day 1 only) in normal mice; Expressed as therapeutic response; format: functional, Mus musculus; procedure, shortened: as §1
[9] = Approximate number of tumor cells alive after administration (15 mg/kg, day 1 only) in normal mice; Expressed as therapeutic response; format: ADME, organism-based; settings: mouse, in vivo; procedure, shortened: as §1
P388 [10] = assay: Percent of deaths after administration (10 mg/kg, qd 1-9 days) in leukemic mice; format: functional, Mus musculus; procedure, shortened: as §1
P388 [11] = assay: Percent of deaths after administration (15 mg/kg, day 1 only) in leukemic mice; format: functional, Mus musculus; procedure, shortened: as §1
P388 [12] = assay: Percent of deaths after administration (10 mg/kg, day 1 only) in normal mice; format: functional, Mus musculus; procedure, shortened: as §2
P388 [13] = assay: Percent increase in life span of treated (10 mg/kg, qd 1-9 days) mice as compared to the untreated leukemia controls; Expressed as therapeutic response; format: functional, Mus musculus; procedure, shortened: as §1
P388 [14] = assay: Percent of deaths after administration (20 mg/kg, qd 1-9 days) in leukemic mice; format: functional, Mus musculus; procedure, shortened: as §1
P388 [15] = assay: Percent of deaths after administration (5 mg/kg, qd 1-9 days) in leukemic mice; format: functional, Mus musculus; procedure, shortened: as §1
P388 [16] = assay: Percent increase in life span of treated (5 mg/kg, day 1 only) mice as compared to the untreated leukemia controls; Expressed as therapeutic response; format: functional, Mus musculus; procedure, shortened: as §1
P388 [17] = assay: Approximate log change after administration (10 mg/kg, day 1 only) in normal mice; Expressed as therapeutic response; format: functional, Mus musculus; procedure, shortened: as §1
P388 [18] = assay: Percent increase in life span of treated (5 mg/kg, qd 1-9 days) mice as compared to the untreated leukemia controls; Expressed as therapeutic response; format: functional, Mus musculus; procedure, shortened: as §1
[19] = as §3; format: ADME, organism-based; settings: mouse, in vivo; procedure, shortened: as §1
P388 [20] = assay: Percent increase in life span of treated (15 mg/kg, day 1 only) mice as compared to the untreated leukemia controls; Expressed as therapeutic response; format: functional, Mus musculus; procedure, shortened: as §1
[21] = Approximate number of tumor cells alive after administration (20 mg/kg, qd 1-9 days) in normal mice; Expressed as therapeutic response; format: ADME, organism-based; settings: mouse, in vivo; procedure, shortened: as §1
P388 [22] = assay: Percent of deaths after administration (10 mg/kg, day 1 only) in leukemic mice; format: functional, Mus musculus; procedure, shortened: as §1
Salmonella typhimurium [23] = assay: Mutagenic activity against Salmonella Typhimurium TA1535 (SHM equiv/plate 1 ug); Expressed as difference between the observed number of revertants and the average number of spontaneous revertants (Expt 1); format: functional, Salmonella enterica subsp. enterica serovar Typhimurium
Procedure, shortened: (§4)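 Salmonella typhimurium TA1535 plate incorporation assay without S9 activation. TLC-isolated metabolite and synthetic aziridine dosed as SHM equivalents per plate. Score is revertants minus mean spontaneous revertants, from two separate experiments.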

P388 [24] = assay: Percent of deaths after administration (20 mg/kg, day 1 only) in normal mice; format: functional, Mus musculus; procedure, shortened: as §2
P388 [25] = assay: Percent increase in life span of treated (10 mg/kg, day 1 only) mice as compared to the untreated leukemia controls; Expressed as therapeutic response; format: functional, Mus musculus; procedure, shortened: as §1
P388 [26] = assay: Percent of deaths after administration (30 mg/kg, day 1 only) in normal mice; format: functional, Mus musculus; procedure, shortened: as §2
Salmonella typhimurium [27] = assay: Mutagenic activity against Salmonella Typhimurium TA1535 (SHM equiv/plate 1 ug); Expressed as difference between the observed number of revertants and the average number of spontaneous revertants (Expt 2); format: functional, Salmonella enterica subsp. enterica serovar Typhimurium; procedure, shortened: as §4
P388 [28] = assay: Percent of deaths after administration (20 mg/kg, day 1 only) in leukemic mice; format: functional, Mus musculus
P388 [29] = assay: Approximate log change after administration (30 mg/kg, day 1 only) in normal mice; Expressed as therapeutic response; format: functional, Mus musculus
Procedure, shortened: (§5)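 Female CDF1 mice were implanted intraperitoneally with 1×10^6 P388 leukemia cells. Drug was prepared in reagent-grade Me₂SO according to average body weight, with each dose in 0.1 mL. Concurrent drug toxicity controls were run. Tumor cell kill was calculated from median day of death using a historical doubling time of 0.44 day. Log change is the net change in viable tumor stem cells from the start to the end of treatment.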

P388 [30] = assay: Percent increase in life span of treated (30 mg/kg, day 1 only) mice as compared to the untreated leukemia controls; Expressed as therapeutic response; format: functional, Mus musculus; procedure, shortened: as §1
P388 [31] = assay: Percent of deaths after administration (30 mg/kg, day 1 only) in leukemic mice; format: functional, Mus musculus; procedure, shortened: as §1
P388 [32] = assay: Percent increase in life span of treated (60 mg/kg, day 1 only) mice as compared to the untreated leukemia controls; Expressed as therapeutic response; format: functional, Mus musculus; procedure, shortened: as §1
P388 [33] = assay: Percent of deaths after administration (45 mg/kg, day 1 only) in leukemic mice; format: functional, Mus musculus; procedure, shortened: as §1
P388 [34] = assay: Percent of deaths after administration (60 mg/kg, day 1 only) in normal mice; format: functional, Mus musculus; procedure, shortened: as §2
P388 [35] = assay: Percent of deaths after administration (20 mg/kg, qd 1-9 days) in normal mice; format: functional, Mus musculus; procedure, shortened: as §2
P388 [36] = assay: Approximate number of tumor cells alive after administration (20 mg/kg, day 1 only) in normal mice; Expressed as therapeutic response; format: functional, Mus musculus; procedure, shortened: as §1
P388 [37] = assay: Percent increase in life span of treated (20 mg/kg, day 1 only) mice as compared to the untreated leukemia controls; Expressed as therapeutic response; format: functional, Mus musculus; procedure, shortened: as §1
Salmonella typhimurium [38] = assay: Mutagenic activity against Salmonella Typhimurium TA1535 (SHM equiv/plate 100 ug); Expressed as difference between the observed number of revertants and the average number of spontaneous revertants (Expt 2); format: functional, Salmonella enterica subsp. enterica serovar Typhimurium; procedure, shortened: as §4
P388 [39] = assay: Approximate number of tumor cells alive after administration (30 mg/kg, day 1 only) in normal mice; Expressed as therapeutic response; format: functional, Mus musculus; procedure, shortened: as §1
P388 [40] = assay: Percent of deaths after administration (60 mg/kg, day 1 only) in leukemic mice; format: functional, Mus musculus; procedure, shortened: as §1
[41] = Approximate number of tumor cells alive after administration (45 mg/kg, day 1 only) in normal mice; Expressed as therapeutic response; format: ADME, organism-based; settings: mouse, in vivo; procedure, shortened: as §1
Salmonella typhimurium [42] = assay: Mutagenic activity against Salmonella Typhimurium TA1535 (SHM equiv/plate 10 ug); Expressed as difference between the observed number of revertants and the average number of spontaneous revertants (Expt 1); format: functional, Salmonella enterica subsp. enterica serovar Typhimurium; procedure, shortened: as §4
[43] = Approximate number of tumor cells alive after administration (60 mg/kg, day 1 only) in normal mice; Expressed as therapeutic response; format: ADME, organism-based; settings: mouse, in vivo; procedure, shortened: as §1
Salmonella typhimurium [44] = assay: Mutagenic activity against Salmonella Typhimurium TA1535 (SHM equiv/plate 10 ug); Expressed as difference between the observed number of revertants and the average number of spontaneous revertants (Expt 2); format: functional, Salmonella enterica subsp. enterica serovar Typhimurium; procedure, shortened: as §4
P388 [45] = assay: Approximate log change after administration (20 mg/kg, day 1 only) in normal mice; Expressed as therapeutic response; format: functional, Mus musculus; procedure, shortened: as §5

O=C1NC2(CCCCC2)C(=O)N1CCN(CCCl)CCCl [SPIROMUSTINE]
ILS (P388 [1]): -60% | Activity (P388 [2]): 50% | Activity (P388 [3]): 43000 | Activity [4]: Toxic | Activity [5]: Toxic | Activity (P388 [6]): 8900 | Activity (P388 [7]): 10% | Log change (P388 [8]): -2.1 | Activity [9]: Toxic | Activity (P388 [10]): 100% | Activity (P388 [11]): 40% | Activity (P388 [12]): 33% | ILS (P388 [13]): -50% | Activity (P388 [14]): 100% | Activity (P388 [15]): 100% | ILS (P388 [16]): 30% | Log change (P388 [17]): -2.7 | ILS (P388 [18]): -45% | Activity [19]: Toxic | ILS (P388 [20]): 35% | Activity [21]: Toxic

O=C1NC2(CCCCC2)C(=O)N1CCN1CC1
Activity (P388 [22]): 0% | ILS (P388 [1]): -25% | Activity (Salmonella typhimurium [23]): 15 | Activity (P388 [24]): 0% | ILS (P388 [25]): 0% | Activity [4]: Toxic | Activity (P388 [26]): 0% | Activity (Salmonella typhimurium [27]): 21 | Activity (P388 [28]): 0% | Log change (P388 [29]): 0 | ILS (P388 [30]): 0% | Activity [5]: Toxic | Activity (P388 [31]): 16% and 0% | ILS (P388 [32]): -30% | Activity (P388 [33]): 33% | Activity (P388 [6]): 4800000 | Activity (P388 [34]): 0% | Activity (P388 [10]): 0% | Activity (P388 [35]): 0% | Activity (P388 [36]): 4800000 | ILS (P388 [13]): -40% | ILS (P388 [37]): 0% | Activity (Salmonella typhimurium [38]): 2000% | Activity (P388 [39]): 4800000 | Activity (P388 [40]): 50% | Activity (P388 [14]): 83% | Activity [41]: Toxic | Activity (P388 [15]): 83% | Activity (Salmonella typhimurium [42]): 227 | ILS (P388 [18]): -5% | Activity [43]: Toxic | Activity (Salmonella typhimurium [44]): 238 | Activity [21]: Toxic | Log change (P388 [45]): 0
